Only some compounds are listed: those with a hit (about 1.5% of all), similar ones and a draw of the others.
NTR1 ag = activates human neurotensin receptor 1 | 330,000 tested, 0.17% active | P30989 | activation, % at 20 µM | AID 493036 | NTR1-U2OS beta-arrestin-GFP spot imaging, agonist mode;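 active = activation at or above 40% of the spot to cytoplasm intensity ratio, with at least 20 cells analyzed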;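 note: 0% = DMSO without peptide and 100% = 100 nM NTR1 peptide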
CCR6 antag = antagonists of human CCR6 receptor. P51684. CHO-K1 CCR6 PathHunter beta-arrestin, luminescence, CCL20-stimulated. inhibition, % at 20 µM. 340,000 tested, 0.49% active. AID 493098;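 active = compounds whose inhibition of the agonist-driven luminescence signal at 20 µM reaches about 50%, limit read from the data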;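 note: cells stimulated with CCL20 at 14 nM final; plate controls were DMSO with CCL20 for no effect and DMSO without agonist for full effect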
m5-HT2A agonist = mouse HTR2A agonism via beta-arrestin recruitment; activation, % at 7.6 µM; P35363; CHO-K1 mHTR2A beta-arrestin complementation, luminescence; percent of 30 µM serotonin response; 360,000 tested, 0.66% active;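 active = activation above a run cutoff, the mean activation of all tested compounds plus 3 SD, cut at about 14% in these data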;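 note: 0% = plate median of compound wells and 100% = 30 µM serotonin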
CXCR6 inh = CXCR6 (human) receptor inhibition | CHO-K1 PathHunter CXCR6 beta-arrestin, luminescence | inhibition, % at 20 µM | 360,000 tested, 0.36% active | AID 602244; in the data active = inhibition above about 34%, passing the limit was not always enough;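 note: antagonist mode with CXCL16 agonist at 10 nM final; 0% = 10 nM CXCL16 with DMSO and 100% = unstimulated wells without agonist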
APJ ag = agonists of human APJ apelin receptor; P35414; CHO-K1 APJ PathHunter beta-arrestin, luminescence; 0% DMSO wells, 100% apelin; activation, % at 20 µM; 330,000 tested, 0.11% active;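 active = activation more than six SD over the plate average, tested at 20 µM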;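 note: 0% = DMSO alone and 100% = apelin-13 at 10 nM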
Target sequence (P35414 whole entry, looked up): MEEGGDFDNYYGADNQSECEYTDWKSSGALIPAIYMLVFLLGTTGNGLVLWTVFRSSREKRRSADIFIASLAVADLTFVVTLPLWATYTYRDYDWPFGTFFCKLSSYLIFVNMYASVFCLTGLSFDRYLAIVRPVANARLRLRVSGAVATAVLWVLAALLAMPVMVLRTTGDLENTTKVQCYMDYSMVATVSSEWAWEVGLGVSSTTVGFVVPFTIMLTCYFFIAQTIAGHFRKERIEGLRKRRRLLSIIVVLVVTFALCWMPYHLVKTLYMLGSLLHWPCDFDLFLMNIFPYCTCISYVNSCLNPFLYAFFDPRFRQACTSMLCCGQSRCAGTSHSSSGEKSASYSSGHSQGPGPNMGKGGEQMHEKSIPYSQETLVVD
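system = engineered CHO-K1 APJ arrestin reporter cells | input = 1000 cells per well | timing = overnight seeding, 90 min compound at 25 °C, 1 h detection | measured by = enzyme-fragment complementation luminescence | read-out = beta-arrestin recruitment to APJ as agonist activity, luminescent signal | control set = negative DMSO alone, positive Apelin-13 at 10 nM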
APJ antagonist = APJ receptor antagonism; P35414; CHO-K1 APJ beta-arrestin complementation, luminescence; inhibition, % at 20 µM; 330,000 tested, 0.32% active; AID 2521;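 active = inhibition above about 40% at 20 µM, limit read from the data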;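 note: cells challenged with 10 nM apelin-13 agonist together with compound; plate controls were apelin-13 plus DMSO wells for no effect and DMSO wells lacking apelin-13 for full effect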
APJ antag conf = confirmation of human APJ apelin receptor antagonists. shares compounds with APJ antagonist. AID 2766. APJ beta-arrestin recruitment, luminescence, antagonist mode. 950 tested, 66% active. inhibition, % at 20 µM; in the data active = inhibition above about 50%
Numbers without * were called inactive; . = no result given.

SMILES	NTR1 ag	CCR6 antag	m5-HT2A agonist	CXCR6 inh	APJ ag	APJ antagonist	APJ antag conf
Cc1nn(Cc2ccc(Cl)cc2)c(C)c1NC(=O)C1CC=CCC1C(=O)O (centres undefined)	2	20	-1	-1	-2	50*	33
CCc1ccc(CNC(=O)CCCn2nc(C)n3ccnc3c2=O)cc1	-2	-5	-3	5	-5	21	.
Cc1ccc(S(=O)(=O)NC(CC(=O)NC2CCCC2)c2ccco2)cc1 (centres undefined)	2	-17	-4	16	-2	12	.
COc1ccc(Nc2nc(Nc3ccc(OC)cc3)nc(-n3[nH]c(=O)c(C)c3C)n2)cc1	6	34	3	15	-6	58*	33
Cc1cc(C(=O)NNc2ccc(C)c(C)c2)no1	4	22	1	17	-12	42*	114*
Cc1ccc(N=Nc2c(=O)[nH]n3c(=O)cc(C)[nH]c23)cc1	-1	27	0	17	-7	43*	62*
CC1CCCN(C(=O)CNC(=O)c2ccco2)C1 (centres undefined)	0	-2	-2	-6	-3	14	.
COC(=O)C1=C(C)N(Cc2ccccc2)C(=NCC(C)C)N[C@H]1c1cccc(F)c1	4	8	0	2	-4	48*	84*
Cc1ccc(OCCNC(=O)[C@H]2O[C@@H](n3ccc(N)nc3=O)[C@H](O)[C@@H]2O)cc1C	.	.	-2	-7	.	.	.
CCn1c(COC(=O)CNC(=O)c2ccccc2)nc2cc(S(=O)(=O)N(C)C)ccc21	0	5	1	0	-3	8	.
O=C1Nc2ccccc2C1=Nc1ccc(Br)cc1	2	69*	-1	42*	-14	63*	147*
Cc1ccsc1CN(C)C(=O)c1ccc(Oc2ccccc2)cc1	4	24	-15	12	-1	18	.
CCOc1ccc(-c2c(C(=O)N/N=C/c3cccc(Br)c3)nnn2-c2nonc2N)cc1	5	18	-1	15	-4	45*	47
O=[N+]([O-])c1ccc(S(=O)(=O)NN=Cc2ccc(Cl)c(Cl)c2)cc1	.	28	-5	6	.	.	.
O=C(NCc1nnnn1-c1ccc(Cl)cc1)c1ccc(Br)o1	1	3	0	-4	-6	-1	.
CCCNc1c(N)c(=O)oc2ccccc12	1	2	4	-3	1	56*	33
CC1CC(=O)N(CC(=O)NCc2ccc(F)cc2)c2ccccc2S1(=O)=O (centres undefined)	0	-7	3	-3	2	5	.
COc1ccc(C(=O)/C=C/C(=O)N(CC(=O)NC2CCCCC2)CC2CCCO2)c(O)c1 (centres undefined)	23	87*	-10	68*	-4	56*	110*
CC1CC(=O)Nc2ccccc2N1S(=O)(=O)c1ccccc1 (centres undefined)	0	-3	-1	-4	3	60*	45
O=C(COc1ccc(Cl)cc1Br)NC(=O)NC1CCCC1	8	13	-1	-8	0	21	.
CCC(Cc1ccccc1)NC(=O)C1CC1 (centres undefined)	0	8	5	-5	-2	2	.
CC(C)(C)OC(=O)NCc1ccc(CNC(=O)c2nc[nH]c2C(=O)NCc2ccccc2)cc1	9	4	-2	1	-5	-3	.
COc1ccc(OC)c(NC(=O)CSc2nc(N3CCOCC3)nc(N3CCOCC3)n2)c1	0	-3	-5	0	-2	-28	.
CCCCS(=O)(=O)/C=C\C=C/S(=O)(=O)CCCC	16	81*	-4	78*	-7	69*	89*
NC(=O)C1CCN(C(=O)c2cc3ccccn3n2)CC1	2	-9	-1	8	6	3	.
SMILES	NTR1 ag	CCR6 antag	m5-HT2A agonist	CXCR6 inh	APJ ag	APJ antagonist	APJ antag conf
CC1CCCCN1C(=O)CSc1nc2cc3c(cc2c(=O)n1Cc1ccc2c(c1)OCO2)OCO3 (centres undefined)	1	3	-1	10	-1	55*	57*
Cc1ccc(NNC(=O)c2cc(C(C)(C)C)nn2Cc2ccccc2)cc1	0	35	-1	19	-11	41*	103*
CCN1C(=O)/C(=C\C=C2/C=CC=CN2CC)SC1=S	2	64*	-1	54*	-7	65*	122*
Cc1cc(=O)c2ccc(C(F)(F)F)cc2[nH]1	-1	-4	-1	-7	4	10	.
Cc1nn(CCC(=O)NNC(=S)NCC(C)C)c(C)c1Br	1	53*	-26	38	-14	77*	115*
CC(=O)c1cccc(S(=O)(=O)NCCC(=O)O)c1	2	-2	1	6	2	-15	.
O=C(NCCc1cccnc1)C1CCC(=O)N(CCc2cccc(F)c2)C1 (centres undefined)	-1	7	7	-5	0	8	.
O=C(N/N=C/c1cc(Br)cc([N+](=O)[O-])c1O)c1ccc(NC(=O)c2ccc(F)cc2)cc1	1	69*	6	28	-9	49*	86*
COc1cc(/C=C2\SC(=S)N(C(Cc3ccccc3)C(=O)O)C2=O)ccc1O (centres undefined)	0	30	0	26	-7	48*	82*
C=CCNC(=S)N/N=C(\C)c1ccccn1	5	50	-1	20	-6	67*	48
COc1ccc2nc(NC(=O)CSC3=NCCS3)sc2c1	0	16	3	0	-3	41*	-13
Cc1cc(=O)n2nc(N3CCCC(C(=O)NCc4ccco4)C3)sc2n1 (centres undefined)	1	-2	-2	5	-4	50*	16
COc1cccc2sc(Nc3nnc(-c4cccs4)o3)nc12	1	29	-6	13	-6	42*	3
COc1ccc(-c2cc(-c3ccccc3)nc(NN)n2)cc1OC	2	86*	3	43*	-13	57*	129*
COc1cc(NC(=O)CN(C)S(=O)(=O)c2ccc3c(c2)CC(C)N3C(C)=O)cc(OC)c1OC (centres undefined)	-1	7	4	2	3	-15	.
Cc1cc(Br)c(Cl)cc1NC(=O)CN1C(=O)C2C3CC(c4ccccc4)C(C3)C2C1=O (centres undefined)	8	-10	1	-12	-2	55*	-20
CCOC(=O)C(C(=O)OCC)c1cc(Br)c2noc3c2c1C(=O)c1ccccc1-3	-3	83*	0	78*	-4	41*	105*
CCOC(=O)N1CCN(S(=O)(=O)c2cc(OCC)ccc2OCC)CC1	0	2	0	2	0	20	.
CC(C)C(NC(=O)c1ccc(C(C)(C)C)cc1)C(=O)NCc1ccccn1 (centres undefined)	2	11	-2	4	-6	41*	16
Nc1ccc(Sc2ccc([N+](=O)[O-])cc2)cc1	-2	-3	-4	6	0	-2	.
